ChEMBL document CHEMBL4689842, “EUbOPEN Chemogenomics Library wave 1” (2021)

Key:
Assay type in all cases: toxicity, cell-based
[1] = test system: HEK-293T; assay: Incucyte cell viability with HEK293T; conditions: human, 10 µM, compound concentration 10 uM; note: filed as whole numbers so only -1 and 0 and 1 occur
[2] = test system: U2OS; assay: Incucyte cell viability with U2OS; conditions: human, 10 µM, compound concentration 10 uM; note: filed as whole numbers so only -1 and 0 and 1 occur
[3] = test system: Fibroblast; assay: Multiplex assay against human fibroblast
Summary of the method: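 Live cells carried four stains from seeding: Hoechst33342, BioTracker Green Microtubule Cytoskeleton Dye, MitoTracker Red and Annexin V Alexa Fluor 680. They were imaged on a CQ1 microscope at 37°C and 5% CO2 after compound addition. Using CellPathfinder machine-learning gating, cells were split into Hoechst high-intensity objects or normal cells, normal cells into healthy, pyknosed or fragmented nuclei, and pyknosed cells into mitotic or apoptotic; tubulin, mitochondrial-mass and membrane-permeability phenotypes are per cents of healthy-nucleus cells.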

[4] = 6 h, replicate number 1, timepoint 6 hours
[5] = 12 h, replicate number 1, timepoint 12 hours
[6] = 18 h, replicate number 1, timepoint 18 hours
[7] = 24 h, replicate number 1, timepoint 24 hours
[8] = 12 h, 1 µM, compound concentration 1 uM, replicate 1
[9] = 12 h, 1 µM, compound concentration 1 uM, replicate 2
[10] = 12 h, 10 µM, compound concentration 10 uM, replicate 1
[11] = 12 h, 10 µM, compound concentration 10 uM, replicate 2
[12] = 24 h, 1 µM, compound concentration 1 uM, replicate 1
[13] = 24 h, 1 µM, compound concentration 1 uM, replicate 2
[14] = 24 h, 10 µM, compound concentration 10 uM, replicate 1
[15] = 24 h, 10 µM, compound concentration 10 uM, replicate 2
[16] = 48 h, 1 µM, compound concentration 1 uM, replicate 1
[17] = 48 h, 1 µM, compound concentration 1 uM, replicate 2
[18] = 48 h, 10 µM, compound concentration 10 uM, replicate 1
[19] = 48 h, 10 µM, compound concentration 10 uM, replicate 2

COc1ccc(NS(=O)(=O)c2sc3ccc(Cl)cc3c2C)cc1N1CCNCC1.Cl
Growth Rate ([1]; 0 h, replicate number 2, timepoint 0 hours): 1 | Growth Rate [1, 4]: 0 | Growth Rate [1, 5]: 0 | Growth Rate [1, 6]: 0 | Growth Rate [1, 7]: 0 | Growth Rate [2, 4]: 0 | Growth Rate [2, 5]: 0 | Growth Rate [2, 6]: 0 | Growth Rate [2, 7]: 0 | Population Apoptotic (%) [3, 8]: 50% | Population Fragmented Nuclei (%) [3, 8]: 25% | Population Healthy Nuclei (%) [3, 8]: 38% | Population Hoechst High Intensity Objects (%) [3, 8]: 10% | Population Membrane Permeable-Phenotype (%) [3, 8]: 30% | Population Mitochondria Different-Phenotype (%) [3, 8]: 4% | Population Mitotic Cells (%) [3, 8]: 50% | Population Normal (%) [3, 8]: 89% | Population Pyknosed Nuclei (%) [3, 8]: 35% | Population Tubulin-Different-Phenotype (%) [3, 8]: 30% | Total Cell Count [3, 8]: 125 | Population Apoptotic (%) [3, 9]: 28% | Population Fragmented Nuclei (%) [3, 9]: 13% | Population Healthy Nuclei (%) [3, 9]: 69% | Population Hoechst High Intensity Objects (%) [3, 9]: 12% | Population Membrane Permeable-Phenotype (%) [3, 9]: 0% | Population Mitochondria Different-Phenotype (%) [3, 9]: 26% | Population Mitotic Cells (%) [3, 9]: 71% | Population Normal (%) [3, 9]: 87% | Population Pyknosed Nuclei (%) [3, 9]: 16% | Population Tubulin-Different-Phenotype (%) [3, 9]: 10% | Total Cell Count [3, 9]: 69 | Population Apoptotic (%) [3, 10]: 75% | Population Fragmented Nuclei (%) [3, 10]: 33% | Population Healthy Nuclei (%) [3, 10]: 47% | Population Hoechst High Intensity Objects (%) [3, 10]: 22% | Population Membrane Permeable-Phenotype (%) [3, 10]: 1% | Population Mitochondria Different-Phenotype (%) [3, 10]: 40% | Population Mitotic Cells (%) [3, 10]: 24% | Population Normal (%) [3, 10]: 77% | Population Pyknosed Nuclei (%) [3, 10]: 19% | Population Tubulin-Different-Phenotype (%) [3, 10]: 88% | Total Cell Count [3, 10]: 217 | Population Apoptotic (%) [3, 11]: 61% | Population Fragmented Nuclei (%) [3, 11]: 14% | Population Healthy Nuclei (%) [3, 11]: 56% | Population Hoechst High Intensity Objects (%) [3, 11]: 4% | Population Membrane Permeable-Phenotype (%) [3, 11]: 25% | Population Mitochondria Different-Phenotype (%) [3, 11]: 100% | Population Mitotic Cells (%) [3, 11]: 38% | Population Normal (%) [3, 11]: 95% | Population Pyknosed Nuclei (%) [3, 11]: 29% | Population Tubulin-Different-Phenotype (%) [3, 11]: 94% | Total Cell Count [3, 11]: 49 | Population Apoptotic (%) [3, 12]: 40% | Population Fragmented Nuclei (%) [3, 12]: 26% | Population Healthy Nuclei (%) [3, 12]: 52% | Population Hoechst High Intensity Objects (%) [3, 12]: 11% | Population Membrane Permeable-Phenotype (%) [3, 12]: 25% | Population Mitochondria Different-Phenotype (%) [3, 12]: 3% | Population Mitotic Cells (%) [3, 12]: 60% | Population Normal (%) [3, 12]: 88% | Population Pyknosed Nuclei (%) [3, 12]: 20% | Population Tubulin-Different-Phenotype (%) [3, 12]: 42% | Total Cell Count [3, 12]: 136 | Population Apoptotic (%) [3, 13]: 33% | Population Fragmented Nuclei (%) [3, 13]: 10% | Population Healthy Nuclei (%) [3, 13]: 77% | Population Hoechst High Intensity Objects (%) [3, 13]: 3% | Population Membrane Permeable-Phenotype (%) [3, 13]: 5% | Population Mitochondria Different-Phenotype (%) [3, 13]: 13% | Population Mitotic Cells (%) [3, 13]: 66% | Population Normal (%) [3, 13]: 96% | Population Pyknosed Nuclei (%) [3, 13]: 12% | Population Tubulin-Different-Phenotype (%) [3, 13]: 5% | Total Cell Count [3, 13]: 67 | Population Apoptotic (%) [3, 14]: 72% | Population Fragmented Nuclei (%) [3, 14]: 23% | Population Healthy Nuclei (%) [3, 14]: 51% | Population Hoechst High Intensity Objects (%) [3, 14]: 25% | Population Membrane Permeable-Phenotype (%) [3, 14]: 9% | Population Mitochondria Different-Phenotype (%) [3, 14]: 50% | Population Mitotic Cells (%) [3, 14]: 27% | Population Normal (%) [3, 14]: 74% | Population Pyknosed Nuclei (%) [3, 14]: 25% | Population Tubulin-Different-Phenotype (%) [3, 14]: 80% | Total Cell Count [3, 14]: 226 | Population Apoptotic (%) [3, 15]: 68% | Population Fragmented Nuclei (%) [3, 15]: 16% | Population Healthy Nuclei (%) [3, 15]: 47% | Population Hoechst High Intensity Objects (%) [3, 15]: 2% | Population Membrane Permeable-Phenotype (%) [3, 15]: 55% | Population Mitochondria Different-Phenotype (%) [3, 15]: 97% | Population Mitotic Cells (%) [3, 15]: 32% | Population Normal (%) [3, 15]: 97% | Population Pyknosed Nuclei (%) [3, 15]: 35% | Population Tubulin-Different-Phenotype (%) [3, 15]: 91% | Total Cell Count [3, 15]: 51 | Population Apoptotic (%) [3, 16]: 66% | Population Fragmented Nuclei (%) [3, 16]: 38% | Population Healthy Nuclei (%) [3, 16]: 47% | Population Hoechst High Intensity Objects (%) [3, 16]: 20% | Population Membrane Permeable-Phenotype (%) [3, 16]: 17% | Population Mitochondria Different-Phenotype (%) [3, 16]: 0% | Population Mitotic Cells (%) [3, 16]: 33% | Population Normal (%) [3, 16]: 79% | Population Pyknosed Nuclei (%) [3, 16]: 14% | Population Tubulin-Different-Phenotype (%) [3, 16]: 21% | Total Cell Count [3, 16]: 134 | Population Apoptotic (%) [3, 17]: 100% | Population Fragmented Nuclei (%) [3, 17]: 53% | Population Healthy Nuclei (%) [3, 17]: 45% | Population Hoechst High Intensity Objects (%) [3, 17]: 25% | Population Membrane Permeable-Phenotype (%) [3, 17]: 9% | Population Mitochondria Different-Phenotype (%) [3, 17]: 1% | Population Mitotic Cells (%) [3, 17]: 0% | Population Normal (%) [3, 17]: 74% | Population Pyknosed Nuclei (%) [3, 17]: 1% | Population Tubulin-Different-Phenotype (%) [3, 17]: 49% | Total Cell Count [3, 17]: 219 | Population Apoptotic (%) [3, 18]: 86% | Population Fragmented Nuclei (%) [3, 18]: 33% | Population Healthy Nuclei (%) [3, 18]: 44% | Population Hoechst High Intensity Objects (%) [3, 18]: 42% | Population Membrane Permeable-Phenotype (%) [3, 18]: 10% | Population Mitochondria Different-Phenotype (%) [3, 18]: 46% | Population Mitotic Cells (%) [3, 18]: 13% | Population Normal (%) [3, 18]: 57% | Population Pyknosed Nuclei (%) [3, 18]: 21% | Population Tubulin-Different-Phenotype (%) [3, 18]: 73% | Total Cell Count [3, 18]: 191 | Population Apoptotic (%) [3, 19]: 93% | Population Fragmented Nuclei (%) [3, 19]: 34% | Population Healthy Nuclei (%) [3, 19]: 26% | Population Hoechst High Intensity Objects (%) [3, 19]: 24% | Population Membrane Permeable-Phenotype (%) [3, 19]: 22% | Population Mitochondria Different-Phenotype (%) [3, 19]: 54% | Population Mitotic Cells (%) [3, 19]: 6% | Population Normal (%) [3, 19]: 75% | Population Pyknosed Nuclei (%) [3, 19]: 39% | Population Tubulin-Different-Phenotype (%) [3, 19]: 72% | Total Cell Count [3, 19]: 111
